# Results gathered from unrelated publications.
# Compare with care: the assays were run in different laboratories.
# Effect on: cell growth or viability
Structure (SMILES),cell line,technique,tested at,time,viability [%]
CC(C)(C)c1cnc(CSc2cnc(NC(=O)C3CCN(CCCCSc4cccc5c4C(=O)N(C4CCC(=O)NC4=O)C5=O)CC3)s2)o1 (stereo not shown),HH,CCK-8,0.5 µM,,0
CC(=NNC(=O)c1ccccc1)c1ccc(Nc2nnc(-c3ccc(Cl)cc3)c3ccccc23)cc1,HepG2,MTT,0.625 µM,24 h,48.7
CC(C)(C)c1cnc(CSc2cnc(NC(=O)C3CCN(CCCCCSc4cccc5c4CN(C4CCC(=O)NC4=O)C5=O)CC3)s2)o1 (stereo not shown),HH,CCK-8,10 nM,,93.5
CC(=NNC(=O)c1ccccc1Cl)c1ccc(Nc2nnc(-c3ccc(Cl)cc3)c3ccccc23)cc1,HepG2,MTT,2.5 µM,24 h,4.78
CC(=O)c1nn(-c2ccccc2Cl)/c(=N/N=C(\C)c2ccc(NC(=O)c3ccccc3)cc2)s1,HepG2,MTT,78 nM,,71.7
CC(=NNC(=O)COc1ccc2c(C)c(Cc3ccccc3)c(=O)oc2c1C)c1ccc(Br)cc1,HepG2,MTT,1.6 µg/mL,,54.8
CC(=O)Nc1ccc(/C(C)=N/N=c2\sc(C(C)=O)nn2-c2ccc(C)cc2)cc1,HepG2,MTT,2.5 µM,,99.4
CC(=NNC(=O)c1ccccc1Br)c1ccc(Nc2nnc(-c3ccc(Cl)cc3)c3ccccc23)cc1,HepG2,MTT,0.312 µM,24 h,85.4
CCOC(=O)c1nn(-c2cccc(Cl)c2)/c(=N/N=C(\C)c2ccc(NC(=O)c3ccccc3)cc2)s1,HepG2,MTT,10 µM,,3
CC(C)(C)c1cnc(CSc2cnc(NC(=O)C3CCN(CCCCCCCSc4cccc5c4C(=O)N(C4CCC(=O)NC4=O)C5=O)CC3)s2)o1 (stereo not shown),HH,CCK-8,10 nM,,99.5
